# The RNAGym collection of RNA variant scans (doi:10.1038/nmeth.2970)
# B1: NELF-E aptamer (parent)
# chain: CCCAACGACUGCCGAGCGAGAUUACGCUUGAGCGCCCCACUGAGGAUGCCCACGGGCGAUUGGGGCACGG
# Variants of: B1
# Assay: HiTS-RAP
# Conditions: with NELF-E (Drosophila)
# Outline: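 Kd came from weighted Hill fits to the first binding curve, with intensities normalised to sequencing intensity and averaged per sequence, keeping only fits whose variance was below 1,000,000. That curve was imaged on an Illumina GAIIx flowcell, where sequenced aptamer DNA templates with a T7 promoter and ter site had been transcribed in situ by T7 RNA polymerase and halted by GST-Tus (30 minutes, 37°C). Before each image, clusters equilibrated for 30 minutes at room temperature with NELF-E-mOrange at 0.064 to 1000 nM in HEPES binding buffer.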
row,Variant,Kd [nM]
1,G11U G42A,55.9
2,G11U G54A,14.1
3,G11U G55A,8.79
4,G11U G55U,7.1
5,G11U G56A,10.8
6,G11U G62A,19.7
7,G11U G63A,19.4
8,G11U G63U,8.25
9,G11U G64A,9.29
10,G11U G65A,5.5
11,G11U G65U,7.6
12,G11U U22G,6.4
13,G11U U23G,6.33
14,G11U U28C,9.24
15,G11U U29A,5.62
16,G11U U29C,6.7
17,G11U U29G,6
18,G11U U41G,6.22
19,G11U U47G,7.92
20,G11U U61A,41.1
21,G11U U61C,64.3
22,C12A,4.42
23,C12A A24G,5.99
24,C12A C13G,5.33

row,Variant,Kd [nM]
1,C12A U22G,4.37
2,C12A U23G,5.88
3,C12G,5.44
4,C12G A15G,6.14
5,C12G A15U,6.36
6,C12G A19G,5.93
7,C12G A21G,7.12
8,C12G A21U,6.04
9,C12G A24G,5.9
10,C12G A31G,7.14
11,C12G A39G,10.3
12,C12G A39U,25
13,C12G A43G,26.1
14,C12G A46G,44.8
15,C12G A52G,5.15
16,C12G A52U,16.2
17,C12G A59G,57.4
18,C12G A67G,6.86
19,C12G A67U,7.12
20,C12G C13G,5.01
21,C12G C13U,5.88
22,C12G C17G,5.66
23,C12G C17U,7.01
24,C12G C25G,4.47

row,Variant,Kd [nM]
1,C12G C33U,6
2,C12G C36U,7.29
3,C12G C37G,7.38
4,C12G C37U,16.6
5,C12G C40U,126
6,C12G C53U,5.74
7,C12G C57U,6.51
8,C12G C66U,6.17
9,C12G G14A,5.91
10,C12G G14U,6.28
11,C12G G16U,7.23
12,C12G G18A,7.26
13,C12G G20U,7.97
14,C12G G26A,4.12
15,C12G G26U,5.65
16,C12G G34A,7.36
17,C12G G42A,39.8
18,C12G G48A,9.02
19,C12G G54A,18.2
20,C12G G55A,7.66
21,C12G G55U,8.9
22,C12G G56U,6.08
23,C12G G62U,10.8
24,C12G G63U,13.7

row,Variant,Kd [nM]
1,C12G G64A,8.49
2,C12G G65U,8.23
3,C12G U22C,6.9
4,C12G U22G,5.79
5,C12G U23C,3.97
6,C12G U23G,5.85
7,C12G U28A,6.47
8,C12G U28C,8.42
9,C12G U28G,8.85
10,C12G U29A,5.65
11,C12G U29C,6.33
12,C12G U29G,5.61
13,C12G U41G,5.67
14,C12G U47G,8.13
15,C12G U61A,39.1
16,C12U,4.54
17,C12U A19G,5.36
18,C12U A24G,5.74
19,C12U A31G,6.76
20,C12U A39G,6.76
21,C12U C13G,5.4
22,C12U C13U,3.39
23,C12U C17G,6.2
24,C12U G14U,8.16

row,Variant,Kd [nM]
1,C12U G16U,5.76
2,C12U G34A,5.3
3,C12U U22G,5.99
4,C12U U23G,5.04
5,C12U U29G,5.46
6,C12U U41G,6.2
7,C13A,5.28
8,C13A A24G,9.1
9,C13A G20U,7.23
10,C13A U22G,5.85
11,C13A U23G,5.96
12,C13A U29G,5.66
13,C13G,4.88
14,C13G A15G,6.03
15,C13G A15U,6.13
16,C13G A19G,5.43
17,C13G A19U,4.52
18,C13G A21G,4.63
19,C13G A21U,5.52
20,C13G A24G,5.57
21,C13G A24U,7.79
22,C13G A31G,7.08
23,C13G A31U,5.78
24,C13G A39G,9.58

row,Variant,Kd [nM]
1,C13G A39U,19
2,C13G A43G,15.3
3,C13G A43U,27.8
4,C13G A46G,47.3
5,C13G A46U,87.3
6,C13G A52G,4.96
7,C13G A52U,16.9
8,C13G A59G,12.2
9,C13G A59U,42.1
10,C13G A67G,5.62
11,C13G A67U,7.5
12,C13G C17G,4.68
13,C13G C17U,5.43
14,C13G C25G,5.76
15,C13G C25U,5.55
16,C13G C27U,4.45
17,C13G C33G,6.05
18,C13G C33U,5.79
19,C13G C35U,14.4
20,C13G C36G,6.08
21,C13G C36U,7.49
22,C13G C37A,21.7
23,C13G C37G,6.46
24,C13G C37U,10.3

row,Variant,Kd [nM]
1,C13G C38U,6.55
2,C13G C40G,5.72
3,C13G C49U,31.9
4,C13G C50U,14.7
5,C13G C51U,6.36
6,C13G C53G,7.39
7,C13G C53U,3.49
8,C13G C57U,6.43
9,C13G C66U,5.32
10,C13G G14A,6.02
11,C13G G14C,7.7
12,C13G G14U,5.85
13,C13G G16A,6.87
14,C13G G16U,6.25
15,C13G G18A,5.31
16,C13G G18U,6.2
17,C13G G20A,7.5
18,C13G G20U,6.39
19,C13G G26A,4.79
20,C13G G26U,5.51
21,C13G G30A,4.93
22,C13G G30U,6.03
23,C13G G32A,4.64
